This passage reports IC50, inhibition in vivo and MABP results from ChEMBL document CHEMBL1126555, “6-Substituted benzimidazoles as new nonpeptide angiotensin II receptor antagonists: synthesis, biological activity, and structure-activity relationships” (J Med Chem, 1993).

Molecules are shown by their SMILES.

One assay addresses T1, Type-1 angiotensin II receptor B (Rattus norvegicus, UniProt P29089).
T1 sequence (P29089 whole entry): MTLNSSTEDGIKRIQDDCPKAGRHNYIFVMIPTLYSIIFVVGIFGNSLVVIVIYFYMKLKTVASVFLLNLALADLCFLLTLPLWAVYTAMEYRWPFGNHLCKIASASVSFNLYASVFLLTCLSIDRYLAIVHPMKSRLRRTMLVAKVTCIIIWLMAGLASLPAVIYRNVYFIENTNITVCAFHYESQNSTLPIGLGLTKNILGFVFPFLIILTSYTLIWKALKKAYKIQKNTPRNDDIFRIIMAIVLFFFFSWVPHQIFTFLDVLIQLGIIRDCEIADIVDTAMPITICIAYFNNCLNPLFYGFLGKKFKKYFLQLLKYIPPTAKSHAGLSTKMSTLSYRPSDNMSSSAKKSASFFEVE
Nature of the assay: Inhibition of specific binding of [125I]angiotensin-II to angiotensin 1 receptor in rat lung membrane preparation. In kind it is cell membranes.
Conditions: not given
Put shortly: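 Membranes from lungs of male Wistar rats (Chbb:THOM, 200–220 g), homogenized in Tris buffer pH 7.20 and spun at 1000g, then twice at 48 000g. DMSO ≤1%. Nonspecific binding defined with 1 μM AII. Filtration, gamma counting. IC50 from nonlinear fit; Ki by Cheng–Prusoff.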
The term IC50 denotes the concentration that inhibits the measured activity by half. A low value points to greater potency in that assay. In turn, `CCCCc1nc2ccc(NC(=O)NC3CCCCC3)cc2n1Cc1ccc(-c2ccccc2-c2nn[nH]n2)cc1` yielded an IC50 of 21 nM. In other words, the double-digit nanomolar range.

In turn, `CCCCc1nc2ccc(NC(=O)N(C)C)cc2n1Cc1ccc(-c2ccccc2-c2nn[nH]n2)cc1` gave an IC50 of 8 nM.

The compound `CCCCc1nc2c(NC(C)=O)cccc2n1Cc1ccc(-c2ccccc2C(=O)O)cc1` came in with an IC50 of 5700 nM.

As for `CCCCC(=O)Nc1ccc2nc(CCCC)n(Cc3ccc(-c4ccccc4C(=O)O)cc3)c2c1`, the half-inhibitory concentration (IC50) was 86 nM. This IC50 lies about 66-fold lower than the previous one.

Turning to `CCCCc1nc2ccc(N(C)S(=O)(=O)CCC)cc2n1Cc1ccc(-c2ccccc2C(=O)O)cc1`, the IC50 amounted to 33 nM.

Compound `CCCCc1nc2ccc(NC(=O)N(C)C)cc2n1Cc1ccc(-c2ccccc2C(=O)O)cc1` displayed an IC50 of 24 nM. This IC50 and that of the compound before are within 1.5-fold of each other.

In turn, `CCCCc1nc2cccc(NC(C)=O)c2n1Cc1ccc(-c2ccccc2C(=O)O)cc1` returned an IC50 of 1800 nM. Against the preceding compound, the IC50 is about 75-fold higher.

With `CCCc1nc2c(C)cc(-c3ccccn3)cc2n1Cc1ccc(-c2ccccc2-c2nnn[nH]2)cc1`, the IC50 was determined as 5 nM.

The compound `CCCCc1nc2ccc(N)cc2n1Cc1ccc(-c2ccccc2C(=O)O)cc1` yielded an IC50 of 540 nM.

For `CCCCc1nc2cc(N)ccc2n1Cc1ccc(-c2ccccc2C(=O)O)cc1`, the half-inhibitory concentration (IC50) worked out at 820 nM.

Compound `CCCCc1nc2cccc(NC(=O)NC3CCCCC3)c2n1Cc1ccc(-c2ccccc2C(=O)O)cc1` had an IC50 of 160 nM.

On to `CCCc1nc2ccc(-c3ccccn3)cc2n1Cc1ccc(-c2ccccc2-c2nnn[nH]2)cc1`, for which the 50% inhibitory concentration (IC50) was found to be 11 nM. This IC50 lies about 15-fold lower than the previous one.

In turn, `CCCCc1nc2ccc(N3CCCCS3(=O)=O)cc2n1Cc1ccc(-c2ccccc2-c2nnn[nH]2)cc1` showed a concentration for half-maximal inhibition (IC50) of 3 nM.

In turn, `CCCCc1nc2c(C)cccc2n1Cc1ccc(-c2ccccc2C(=O)O)cc1` yielded an IC50 of 1200 nM.

`CCCc1nc2ccc(-c3nc4ccccc4n3C)cc2n1Cc1ccc(-c2ccccc2-c2nn[nH]n2)cc1` returned an IC50 of 5 nM. This IC50 lies about 240-fold lower than the previous one.

In turn, `CCCCc1nc2ccc(NC(=O)NC3CCCCC3)cc2n1Cc1ccc(-c2ccccc2C(=O)O)cc1` showed an IC50 of 26 nM.

`CCCCCNc1ccc2nc(CCCC)n(Cc3ccc(-c4ccccc4C(=O)O)cc3)c2c1` had an IC50 of 390 nM.

`CCCCc1nc2cc(C)ccc2n1Cc1ccc(-c2ccccc2C(=O)O)cc1` returned an IC50 of 1200 nM.

Turning to `CCCCc1nc2ccc(N3CCCCC3)cc2n1Cc1ccc(-c2ccccc2C(=O)O)cc1`, the IC50 was found to be 160 nM.

`CCCc1nc2c(C)cc(CN(C)C)cc2n1Cc1ccc(-c2ccccc2C(=O)O)cc1` yielded an IC50 of 158 nM.

As for `CCCc1nc2c(C)cc(-c3cn4ccccc4n3)cc2n1Cc1ccc(-c2ccccc2-c2nnn[nH]2)cc1`, the IC50 was 3 nM.

In the case of `CCCCc1nc2c(N)cccc2n1Cc1ccc(-c2ccccc2C(=O)O)cc1`, the IC50 was 1700 nM.

`CCCCc1nc2cccc(C)c2n1Cc1ccc(-c2ccccc2C(=O)O)cc1` came in with an IC50 of 480 nM.

Take `CCCCc1nc2cc(NC(=O)NC3CCCCC3)ccc2n1Cc1ccc(-c2ccccc2C(=O)O)cc1`: the IC50 was 800 nM.

Take `CCCCc1nc2ccc(N(C)C(=O)NC3CCCCC3)cc2n1Cc1ccc(-c2ccccc2C(=O)O)cc1`: the IC50 worked out at 26 nM. Compared with the last compound, the IC50 is about 31-fold lower.

With `CCCCc1nc2ccc(NC(C)=O)cc2n1Cc1ccc(-c2ccccc2C(=O)O)cc1`, the IC50 turned out to be 180 nM.

In the case of `CCCc1nc2c(C)cc(-c3nc4ccccc4n3C)cc2n1Cc1ccc(-c2ccccc2-c2nnn[nH]2)cc1`, the IC50 was 13 nM.

As to `CCCCc1nc2ccccc2n1Cc1ccc(-c2ccccc2C(=O)O)cc1`, the IC50 was determined as 400 nM.

Regarding `CCCCc1nc2ccc(N3CCCCC3=O)cc2n1Cc1ccc(-c2ccccc2-c2nnn[nH]2)cc1`, the IC50 came out at 4 nM.

The compound `CCCCc1nc2ccc(N3CCCCC3=O)cc2n1Cc1ccc(-c2ccccc2C(=O)O)cc1` had an IC50 of 81 nM.

`CCCCc1nc2ccc(N3CCCCS3(=O)=O)cc2n1Cc1ccc(-c2ccccc2C(=O)O)cc1` returned an IC50 of 34 nM.

Compound `CCCCc1nc2c(NC(=O)NC3CCCCC3)cccc2n1Cc1ccc(-c2ccccc2C(=O)O)cc1` gave an IC50 of 29300 nM.

`CCCc1nc2c(C)cc(-c3nc4ccccc4n3C)cc2n1Cc1ccc(-c2ccccc2C(=O)O)cc1` yielded a half-maximal inhibitory concentration (IC50) of 3 nM. This IC50 is about 9800-fold lower than that of the compound before.

Turning to `CCCc1nc2ccc(-c3nc4ccccc4o3)cc2n1Cc1ccc(-c2ccccc2-c2nn[nH]n2)cc1`, the IC50 is 240 nM.

`CCCCc1nc2ccc(N(C)C(=O)NC3CCCCC3)cc2n1Cc1ccc(-c2ccccc2-c2nn[nH]n2)cc1` registered a half-inhibitory concentration (IC50) of 10 nM.

As for `CCCCc1nc2ccc(C)cc2n1Cc1ccc(-c2ccccc2C(=O)O)cc1`, the IC50 stood at 850 nM.

In the case of `CCCCc1nc(Cl)c(CO)n1Cc1ccc(-c2ccccc2C(=O)O)cc1`, the IC50 worked out at 350 nM.

The compound `CCCCc1nc2cc(NC(C)=O)ccc2n1Cc1ccc(-c2ccccc2C(=O)O)cc1` returned an IC50 of 460 nM. This IC50 and that of the compound before are within 1.5-fold of each other.

For `CCCc1nc2ccc(-c3nc4ccccc4n3C)cc2n1Cc1ccc(-c2ccccc2C(=O)O)cc1`, the IC50 was found to be 3 nM. Compared with the last compound, the IC50 is about 150-fold lower.

For the next assay, the system named is Rattus norvegicus. Nature of the assay: Tested for percent inhibition of AII pressor response 2 hr after i.v. administration of 0.3 mg/Kg in rats. The class given is functional. To be noted: iv.
As a reminder, the inhibition in vivo is the share of the control response that was lost under treatment. Turning to `CCCCc1nc2ccc(N3CCCCS3(=O)=O)cc2n1Cc1ccc(-c2ccccc2-c2nnn[nH]2)cc1`, the inhibition in vivo at 0.3 mg/kg turned out to be 60%.

In turn, `CCCCc1nc2ccc(N3CCCCC3=O)cc2n1Cc1ccc(-c2ccccc2-c2nnn[nH]2)cc1` came in with an inhibition in vivo at 0.3 mg/kg of 60%.

For the next assay, the system named is Rattus norvegicus. Description: Fall in mean arterial blood pressure (MABP) at 1 mg/kg po bid for 4 days after first treatment in conscious chronically-instrumented renovascular hypertensive rats.
Conditions: not given
In kind it is functional. Put shortly:
(§1)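 Male Chbb:THOM rats (140–150 g) made renovascular hypertensive by a silver clip (internal diameter 0.20 mm) on the left renal artery under pentobarbitone-sodium (50 mg/kg ip). Chronic-use pressure transmitter implanted. Conscious animals dosed orally twice daily for 4 days. Mean arterial pressure and heart rate recorded continuously at 1-h intervals over 96 h, given as mean ± SE.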
`CCCc1nc2c(C)cc(-c3nc4ccccc4n3C)cc2n1Cc1ccc(-c2ccccc2C(=O)O)cc1` showed an MABP of 42 mmHg.

For the next assay, the system named is Rattus norvegicus. Nature of the assay: Maximum fall in mean arterial blood pressure (MABP) at 1 mg/kg po bid after 4 days of treatment in conscious chronically-instrumented renovascular hypertensive rats. In kind it is functional.
Conditions: not given
Put shortly:
as §1
The compound `CCCc1nc2c(C)cc(-c3nc4ccccc4n3C)cc2n1Cc1ccc(-c2ccccc2C(=O)O)cc1` registered an MABP of 68 mmHg.
